Measurements reported in ChEMBL document CHEMBL2424587, “Antiproliferative activity of abietane diterpenoids against human tumor cells” (J Nat Prod, 2013).
Activity calls are given as the source filed them. The calls are words filed in the database; no cut-off is given here.

tested on: HL-60; experiment: Induction of apoptosis in human HL60 cells using DEVD-pNA as substrate assessed as caspase-3/7 activation at 3 uM after 24 hrs relative to control; type: functional; conditions: not given
Procedure, shortened: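 HL-60 cells treated with 3 μM diterpene for 24 h. Lysates were assayed for cleavage of chromogenic tetrapeptide substrates DEVD-pNA (caspase-3/7), IETD-pNA (caspase-8) and LEHD-pNA (caspase-9). Activity is expressed as n-fold over untreated control. Mean ± SE of three independent experiments, each in triplicate.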

Row | SMILES | fold change (FC)
1 | COc1ccc(C(=O)OC2=C(C(C)C)C(=O)C3=C(C2=O)[C@@]2(C)CCCC(C)(C)[C@@H]2[C@H](O)[C@H]3OC(C)=O)cc1 | 2

tested on: HL-60; experiment: Induction of apoptosis in human HL60 cells after 24 hrs by flow cytometry in presence of caspase-9 inhibitor Z-LEHD-FMK; type: functional, cell-based; conditions: not given
Procedure, shortened: (§1)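 HL-60 cells pretreated 1 h with caspase inhibitor, then given diterpene for 24 h; hypodiploid cells counted by flow cytometry; mean ± SE of three independent experiments in triplicate.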

Row | SMILES | Activity
2 | COc1ccc(C(=O)OC2=C(C(C)C)C(=O)C3=C(C2=O)[C@@]2(C)CCCC(C)(C)[C@@H]2[C@H](O)[C@H]3OC(C)=O)cc1 | Active

tested on: HL-60; experiment: Induction of apoptosis in human HL60 cells assessed as nuclear chromatin fragmentation after 6 hrs by Hoechst 33258 staining-based fluorescence microscopy; type: functional, cell-based; conditions: not given

Row | SMILES | Activity
3 | COc1ccc(C(=O)OC2=C(C(C)C)C(=O)C3=C(C2=O)[C@@]2(C)CCCC(C)(C)[C@@H]2[C@H](O)[C@H]3OC(C)=O)cc1 | Active

tested on: HL-60; experiment: Induction of apoptosis in human HL60 cells at 3 uM after 24 hrs by flow cytometry in presence of Z-VAD-FMK; type: functional, cell-based; conditions: not given
Procedure, shortened: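 HL-60 cells pretreated with pancaspase inhibitor Z-VAD-FMK (100 μM), then given diterpene (3 μM) for 24 h. Hypodiploid (sub-G1) apoptotic cells were counted by flow cytometry. Mean ± SE of three independent experiments, each in triplicate.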

Row | SMILES | Activity
4 | COc1ccc(C(=O)OC2=C(C(C)C)C(=O)C3=C(C2=O)[C@@]2(C)CCCC(C)(C)[C@@H]2[C@H](O)[C@H]3OC(C)=O)cc1 | Active

tested on: HL-60; experiment: Cytotoxicity against human HL60 cells after 72 hrs by MTT assay; type: functional, cell-based; conditions: HL-60, 72 h
Procedure, shortened: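 MTT assay: 1 × 10^4 exponentially growing cells per well incubated 72 h over a range of compound concentrations; MTT 0.5 mg/mL for 4 h at 37 °C, then 10% SDS in 0.05 M HCl overnight at room temperature in the dark; absorbance at 570 nm. Leukemia and SK-MEL-1 lines grown in RPMI 1640, MCF-7 in DMEM, both with 10% heat-inactivated FBS. IC50 given as mean ± SEM of 3–5 independent experiments, each in triplicate.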

Row | SMILES | IC50 [nM]
5 | COc1ccc(C(=O)OC2=C(C(C)C)C(=O)C3=C(C2=O)[C@@]2(C)CCCC(C)(C)[C@@H]2[C@H](O)[C@H]3OC(C)=O)cc1 | 2700

tested on: HL-60; experiment: Induction of apoptosis in human HL60 cells assessed as procaspase-3 cleavage at 3 uM after 24 hrs by immunoblotting analysis; type: functional, cell-based; conditions: not given
Procedure, shortened: (§2)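 HL-60 cells treated 24 h with 3 μM; immunoblots of lysates probed with antibodies that recognize both pro-caspases and cleaved caspases, and for PARP.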

Row | SMILES | Activity
6 | COc1ccc(C(=O)OC2=C(C(C)C)C(=O)C3=C(C2=O)[C@@]2(C)CCCC(C)(C)[C@@H]2[C@H](O)[C@H]3OC(C)=O)cc1 | Active

tested on: HL-60; experiment: Induction of apoptosis in human HL60 cells assessed as reduction in mitochondrial membrane potential at 3 uM after 24 hrs by JC-1 staining-based flow cytometry in presence of bongkrekic acid; type: functional, cell-based; conditions: not given
Procedure, shortened: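 HL-60 cells exposed to 3 μM diterpene for 24 h alongside permeability transition pore inhibitors cyclosporin A (25 μM, 24 h) or bongkrekic acid (25−50 μM, 24 h). Apoptosis was scored by flow cytometry. Mitochondrial membrane potential was read by JC-1 fluorescence on flow cytometry.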

Row | SMILES | Activity
7 | COc1ccc(C(=O)OC2=C(C(C)C)C(=O)C3=C(C2=O)[C@@]2(C)CCCC(C)(C)[C@@H]2[C@H](O)[C@H]3OC(C)=O)cc1 | Active

tested on: HL-60; experiment: Cytotoxicity against human HL60 cells overexpressing neomycin-resistant gene after 72 hrs by MTT assay; type: functional, cell-based; conditions: not given

Row | SMILES | Activity
8 | COc1ccc(C(=O)OC2=C(C(C)C)C(=O)C3=C(C2=O)[C@@]2(C)CCCC(C)(C)[C@@H]2[C@H](O)[C@H]3OC(C)=O)cc1 | Active

tested on: HL-60; experiment: Induction of apoptosis in human HL60 cells assessed as early apoptotic cells at 3 uM after 24 hrs by AnnexinV-FITC/propidium iodide staining-based flow cytometry (reference value: 1.6%); type: functional; conditions: not given
Procedure, shortened: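 HL-60 cells given 3 μM for 24 h, stained with annexin V-FITC and propidium iodide, and analysed by flow cytometry; annexin+/PI− cells scored as early apoptotic and double-positive cells as late; three separate experiments.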

Row | SMILES | Activity [%]
9 | COc1ccc(C(=O)OC2=C(C(C)C)C(=O)C3=C(C2=O)[C@@]2(C)CCCC(C)(C)[C@@H]2[C@H](O)[C@H]3OC(C)=O)cc1 | 30.2

tested on: HL-60; experiment: Induction of apoptosis in human HL60 cells assessed as PARP cleavage at 3 uM after 24 hrs by immunoblotting analysis; type: functional, cell-based; conditions: not given; procedure, shortened: as §2

Row | SMILES | Activity
10 | COc1ccc(C(=O)OC2=C(C(C)C)C(=O)C3=C(C2=O)[C@@]2(C)CCCC(C)(C)[C@@H]2[C@H](O)[C@H]3OC(C)=O)cc1 | Active

tested on: HL-60; experiment: Cell cycle arrest in human HL60 cells assessed as accumulation at Sub-G1 phase at 3 uM after 24 hrs by […]propidium iodide staining-based flow cytometry (reference value: 4%); type: functional; conditions: not given

Row | SMILES | Activity [%]
11 | COc1ccc(C(=O)OC2=C(C(C)C)C(=O)C3=C(C2=O)[C@@]2(C)CCCC(C)(C)[C@@H]2[C@H](O)[C@H]3OC(C)=O)cc1 | 28

tested on: PBMC; experiment: Cytotoxicity against human PBMC cells up to 3 uM after 24 hrs by MTT assay; type: cell-based; conditions: not given
Procedure, shortened: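 PBMC from heparinized blood of healthy volunteers, isolated on Ficoll-Paque, cultured in parallel with HL-60 cells for 24 h at the stated concentrations; viability measured by MTT; Student's t-test versus untreated control.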

Row | SMILES | Activity
12 | COc1ccc(C(=O)OC2=C(C(C)C)C(=O)C3=C(C2=O)[C@@]2(C)CCCC(C)(C)[C@@H]2[C@H](O)[C@H]3OC(C)=O)cc1 | Non-toxic

tested on: HL-60; experiment: Induction of apoptosis in human HL60 cells assessed as hypodiploid cells at 3 uM after 24 hrs by flow cytometry (reference value: 4.4 +/- 0.8%); type: functional; conditions: not given

Row | SMILES | Activity [%]
13 | COc1ccc(C(=O)OC2=C(C(C)C)C(=O)C3=C(C2=O)[C@@]2(C)CCCC(C)(C)[C@@H]2[C@H](O)[C@H]3OC(C)=O)cc1 | 34.5

tested on: HL-60; experiment: Induction of apoptosis in human HL60 cells assessed as hypodiploid cells after 24 hrs by flow cytometry in presence of caspase-8 inhibitor Z-IETD-FMK; type: functional, cell-based; conditions: not given; procedure, shortened: as §1

Row | SMILES | Activity
14 | COc1ccc(C(=O)OC2=C(C(C)C)C(=O)C3=C(C2=O)[C@@]2(C)CCCC(C)(C)[C@@H]2[C@H](O)[C@H]3OC(C)=O)cc1 | Active

tested on: HL-60; experiment: Induction of apoptosis in human HL60 cells assessed as procaspase-8 cleavage at 3 uM after 24 hrs by immunoblotting analysis; type: functional, cell-based; conditions: not given; procedure, shortened: as §2

Row | SMILES | Activity
15 | COc1ccc(C(=O)OC2=C(C(C)C)C(=O)C3=C(C2=O)[C@@]2(C)CCCC(C)(C)[C@@H]2[C@H](O)[C@H]3OC(C)=O)cc1 | Active
